Results reported in ChEMBL document CHEMBL1121486, “Synthesis of nitrosourea derivatives of pyridine and piperidine as potential anticancer agents” (1980).
“And” between values parts separate entries of the source, which are not always exact repeats. Equal entries are not always repeated.

How the values were obtained:
3EM 37 [1] = experiment: Compound tested for activity against 3EM 37 mouse ependymoblastoma after single ip injection on day 1 at optimal dose of 100 mg/kg (Dose range 200-12.5); format: functional; conditions: route intraperitoneal
3EM 37 [2] = experiment: Compound tested for toxicity against 3EM 37 Mouse Ependymoblastoma after single ip injection on day 1 at optimal dose (OD) of 100 mg/kg on the 5th day after the injection of the compound; (10/10); format: functional; conditions: route intraperitoneal
3EM 37 [3] = experiment: Effect of compound on 3EM 37 mouse ependymoblastoma after single ip injection on day 1 recorded as animal weight difference of the treated and the control (T-C) at OD of 100 mg/kg; format: functional; conditions: route intraperitoneal
3EM 37 [4] = experiment: Effect of compound on 3EM 37 mouse ependymoblastoma after single ip injection on day 1 recorded as percentage of cured animals at OD of 100 mg/kg; format: functional; conditions: route intraperitoneal
L1210 [5] = experiment: Compound tested for activity against mouse leukemia L1210 tumor (Intracerebrally implanted) after single ip injection on day 1 at optimal dose of 100 mg/kg (Dose range 200-12.5); format: functional; conditions: route intraperitoneal
L1210 [6] = experiment: Compound tested for activity against mouse leukemia L1210 tumor (Intraperitoneally implanted) after single ip injection on day 1 at optimal dose of 100 mg/kg (Dose range 200-12.5); format: functional; conditions: route intraperitoneal
How it was run: (§1)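 L1210 leukaemia implanted intraperitoneally in mice. Compound given over a dose range (mg/kg); optimum dose selected. Survivors for toxicity recorded day 5 post-injection. Measures: T – C body weight difference (g), % T/C, and cures, defined as 30-day survivors.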

L1210 [7] = experiment: The effect of compound on mouse leukemia L1210 tumor (Intraperitoneally implanted)after single dose injected intraperitoneally on day 1 […] at OD of 100 mg/kg; format: functional; conditions: route intraperitoneal
L1210 [8] = experiment: Compound tested for toxicity against mouse leukemia L1210 tumor (Intracerebrally implanted) after single ip injection on day 1 at optimal dose (OD) of 100 mg/kg on the 5th day after the injection of the compound; (6/6); format: functional; conditions: route intraperitoneal
L1210 [9] = experiment: Compound tested for toxicity against mouse leukemia L1210 tumor (Intraperitoneally implanted) after single ip injection on day 1 at optimal dose (OD) of 100 mg/kg on the 5th day after the injection of the compound; (6/6); format: functional; conditions: route intraperitoneal
[10] = system: Lewis lung carcinoma cell line; experiment: Effect of compound on Lewis Lung carcinoma after single dose injected intraperitoneally on day 1 recorded as animal weight difference of the treated and the control (T-C) at OD of 64 mg/kg; format: functional, Mus musculus; conditions: route intraperitoneal
Mus musculus [11] = experiment: Compound tested for the effect on total white blood cell count and reported as percentage change from control on day 7 at 53 mg/kg (ip); format: functional
How it was run: (§2)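 Total white blood cell count in mice. Treatment was intraperitoneal at the listed mg/kg doses, 10 mice per group. Counts were taken on days 3, 5 and 7 and expressed as % change from control, with the control being each group's predose value. Significance was taken at p ≤ 0.05.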

Mus musculus [12] = experiment: Compound tested for the effect on total white blood cell count and reported as percentage change from control on day 5 at 53 mg/kg (ip); format: functional; how it was run: as §2
Mus musculus [13] = experiment: Compound tested for the effect on total white blood cell count and reported as percentage change from control on day 7 at 106 mg/kg (ip); format: functional; how it was run: as §2
Mus musculus [14] = experiment: Compound tested for the effect on total white blood cell count and reported as percentage change from control on day 7 at 13.25 mg/kg (ip); format: functional; how it was run: as §2
Mus musculus [15] = experiment: Compound tested for the effect on total white blood cell count and reported as percentage change from control on day 3 at 106 mg/kg (ip); format: functional; how it was run: as §2
Mus musculus [16] = experiment: Compound tested for the effect on total white blood cell count and reported as percentage change from control on day 3 at 13.25 mg/kg (ip); format: functional; how it was run: as §2
Mus musculus [17] = experiment: Compound tested for the effect on total white blood cell count and reported as percentage change from control on day 3 at 26.5 mg/kg (ip); format: functional; how it was run: as §2
Mus musculus [18] = experiment: Compound tested for the effect on total white blood cell count and reported as percentage change from control on day 3 at 53 mg/kg (ip); format: functional; how it was run: as §2
Mus musculus [19] = experiment: Compound tested for the effect on total white blood cell count and reported as percentage change from control on day 5 at 106 mg/kg (ip); format: functional; how it was run: as §2
Mus musculus [20] = experiment: Compound tested for the effect on total white blood cell count and reported as percentage change from control on day 5 at 13.25 mg/kg (ip); format: functional; how it was run: as §2
P388 [21] = experiment: Compound tested for toxicity against mouse P388 cell (Intraperitoneally implanted) after single ip injection on day 1 at optimal dose (OD) of 100 mg/kg on the 5th day after the injection of the compound; (6/6); format: functional; conditions: route intraperitoneal
P388 [22] = experiment: Effect of compound on P388 cell after single ip injection on day 1 recorded as animal weight difference of the treated and the control (T-C) at OD of 100 mg/kg; format: functional, Mus musculus; conditions: route intraperitoneal
How it was run: (§3)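 Mice bore intraperitoneally implanted P-388 leukaemia and were dosed across a mg/kg range, with an optimum dose picked. Toxicity survivors were scored on day 5 after injection. Outcomes were T – C animal weight difference (g) and % T/C. A cure was a 30-day survivor.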

P388 [23] = experiment: The effect of compound on P388 cell after single dose injected intraperitoneally on day 1 […] at OD of 100 mg/kg; format: functional, Mus musculus; conditions: route intraperitoneal; how it was run: as §3
P388 [24] = experiment: Compound tested for activity against mouse leukemia L1210 tumor (Intraperitoneally implanted) after single ip injection on day 1 at optimal dose of 100 mg/kg (Dose range 200-6.25); format: functional; conditions: route intraperitoneal; how it was run: as §1
[25] = system: Lewis lung carcinoma cell line; experiment: Compound tested for activity against Lewis lung carcinoma after single ip injection on day 1 at optimal dose of 64 mg/kg (Dose range 64-2); conditions: route intraperitoneal
[26] = system: Lewis lung carcinoma cell line; experiment: Effect of compound on Lewis Lung carcinoma after single dose injected intraperitoneally on day 1 recorded as percentage of cured animals at OD of 64 mg/kg; conditions: Mus musculus, route intraperitoneal
L1210 [27] = experiment: Compound tested for activity against mouse leukemia L1210 tumor (Intraperitoneally implanted) after single ip injection on day 1 at optimal dose of 100 mg/kg (Dose range 100-6.25); format: functional; conditions: route intraperitoneal; how it was run: as §1
L1210 [28] = experiment: Effect of compound on mouse leukemia L1210 tumor (Intraperitoneally implanted) after single dose injected intraperitoneally on day 1 recorded as animal weight difference of the treated and the control (T-C) at OD of 100 mg/kg; format: functional; conditions: route intraperitoneal; how it was run: as §1
L1210 [29] = experiment: The effect of compound on mouse leukemia L1210 tumor (Intracerebrally implanted) after single dose injected intraperitoneally on day 1 […] at OD of 100 mg/kg; format: functional; conditions: route intraperitoneal
[30] = system: Lewis lung carcinoma cell line; experiment: Effect of compound on Lewis Lung carcinoma after single ip injection on day 1 recorded as animal weight difference of the treated and the control (T-C) at OD of 64-2 mg/kg; format: functional, Mus musculus
Mus musculus [31] = experiment: Compound tested for the effect on total white blood cell count and reported as percentage change from control on day 7 at 75 mg/kg (ip); format: functional; how it was run: as §2
Mus musculus [32] = experiment: Compound tested for the effect on total white blood cell count and reported as percentage change from control on day 7 at 8.38 mg/kg (ip); format: functional; how it was run: as §2
Mus musculus [33] = experiment: Compound tested for the effect on total white blood cell count and reported as percentage change from control on day 5 at 75 mg/kg (ip); format: functional; how it was run: as §2
Mus musculus [34] = experiment: Compound tested for the effect on total white blood cell count and reported as percentage change from control on day 5 at 8.38 mg/kg (ip); format: functional; how it was run: as §2
Mus musculus [35] = experiment: Compound tested for the effect on total white blood cell count and reported as percentage change from control on day 7 at 18.75 mg/kg (ip); format: functional; how it was run: as §2
Mus musculus [36] = experiment: Compound tested for the effect on total white blood cell count and reported as percentage change from control on day 7 at 37.5 mg/kg (ip); format: functional; how it was run: as §2
Mus musculus [37] = experiment: Compound tested for the effect on total white blood cell count and reported as percentage change from control on day 3 at 18.75 mg/kg (ip); format: functional; how it was run: as §2
Mus musculus [38] = experiment: Compound tested for the effect on total white blood cell count and reported as percentage change from control on day 3 at 37.5 mg/kg (ip); format: functional; how it was run: as §2
Mus musculus [39] = experiment: Compound tested for the effect on total white blood cell count and reported as percentage change from control on day 3 at 75 mg/kg (ip); format: functional; how it was run: as §2
Mus musculus [40] = experiment: Compound tested for the effect on total white blood cell count and reported as percentage change from control on day 3 at 8.38 mg/kg (ip); format: functional; how it was run: as §2
Mus musculus [41] = experiment: Compound tested for the effect on total white blood cell count and reported as percentage change from control on day 5 at 18.75 mg/kg (ip); format: functional; how it was run: as §2
Mus musculus [42] = experiment: Compound tested for the effect on total white blood cell count and reported as percentage change from control on day 5 at 37.5 mg/kg (ip); format: functional; how it was run: as §2
[43] = system: 3EM 37 ependymoblastoma (Mus musculus); experiment: Compound tested for activity against 3EM 37 mouse ependymoblastoma after single ip injection on day 1 at optimal dose of 100 mg/kg (Dose range 200-12.5); conditions: route intraperitoneal
[44] = system: Lewis lung carcinoma cell line; experiment: Effect of compound on Lewis Lung carcinoma after single dose injected intraperitoneally on day 1 recorded as percentage of cured animals at OD of 64 mg/kg; conditions: Mus musculus, route intraperitoneal; remark: listed apart in the source
3EM 37 [45] = experiment: Compound tested for toxicity against 3EM 37 mouse ependymoblastoma after single ip injection on day 1 at optimal dose (OD) of 100 mg/kg on the 5th day after the injection of the compound; (10/10); conditions: route intraperitoneal

O=C(O)/C=C\C(=O)O.O=NN(CCCl)C(=O)NC1CCN(Cc2ccccc2)CC1
Optimal dose (3EM 37 [1]): 100 mg/kg | Survival (3EM 37 [2]): 10 | T-C (3EM 37 [3]): -1.2 g | T/C (3EM 37 [4]): 242% | Optimal dose (L1210 [5]): 100 mg/kg | Optimal dose (L1210 [6]): 100 mg/kg | T/C (L1210 [7]; 100 mg/kg): 379% and 151% | Survival (L1210 [8]): 6 | Survival (L1210 [9]): 6 | T-C [10]: -2.9 g | Change (Mus musculus [11]): 14% and 7% | Change (Mus musculus [12]): -5% and 5% | Change (Mus musculus [13]): 1% | Change (Mus musculus [14]): 8% | Change (Mus musculus [15]): -67% | Change (Mus musculus [16]): 3% | Change (Mus musculus [17]): 12% | Change (Mus musculus [18]): -22% | Change (Mus musculus [19]): -35% | Change (Mus musculus [20]): 18% | Survival (P388 [21]): 6 | T-C (P388 [22]): -4.5 g | T/C (P388 [23]): 361% | Optimal dose (P388 [24]): 100 mg/kg | Optimal dose [25]: 64 mg/kg | T/C [26]: >353%

O=C(O)/C=C\C(=O)O.O=NN(CCCl)C(=O)NC1CCCN(Cc2ccccc2)C1 (stereo unspecified)
T/C (3EM 37 [4]): 223% | Optimal dose (L1210 [5]): 100 mg/kg | Optimal dose (L1210 [27]): 100 mg/kg | T-C (L1210 [28]): -5 g | T/C (L1210 [29]): 192% | T/C (L1210 [7]): 340% | Survival (L1210 [8]): 6 | Survival (L1210 [9]): 6 | Optimal dose [30]: 64 mg/kg | T-C [10]: -3.7 g | Change (Mus musculus [31]): 11% | Change (Mus musculus [32]): 23% | Change (Mus musculus [33]): -45% | Change (Mus musculus [34]): 15% | Change (Mus musculus [35]): 40% | Change (Mus musculus [36]): 60% | Change (Mus musculus [37]): -26% | Change (Mus musculus [38]): -20% | Change (Mus musculus [39]): -63% | Change (Mus musculus [40]): -19% | Change (Mus musculus [41]): -5% | Change (Mus musculus [42]): 16% | Optimal dose [43]: 100 mg/kg | T/C [44]: 259% | Survival (3EM 37 [45]): 10
